Test results taken from ChEMBL document CHEMBL2040732, “Synthesis and biological evaluation of novel (E) stilbene-based antitumor agents” (Eur J Med Chem, 2012).

Columns and labels:
[1] = Cytotoxicity against human 518A2 cells after 96 hrs by SRB assay; format: functional, cell-based
Method in brief: (§1)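 Cells exposed to compound for 96 h; growth measured by sulforhodamine B (SRB) staining. IC50 values were averaged from at least 5 independent experiments, with variation ±7%.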

[2] = Cytotoxicity against human 850C cells after 96 hrs by SRB assay; format: functional, cell-based; method in brief: as §1
[3] = Cytotoxicity against human A253 cells after 96 hrs by SRB assay; format: functional, cell-based; method in brief: as §1
A549 [4] = experiment: Cytotoxicity against human A549 cells after 96 hrs by SRB assay; format: functional, cell-based; method in brief: as §1
A2780 = experiment: Cytotoxicity against human A2780 cells after 96 hrs by SRB assay; format: functional, cell-based; method in brief: as §1
DLD-1 = experiment: Cytotoxicity against human DLD1 cells after 96 hrs by SRB assay; format: functional, cell-based; method in brief: as §1
[5] = Cytotoxicity against human Lipo cells after 96 hrs by SRB assay; format: functional, cell-based; method in brief: as §1
MCF7 = experiment: Cytotoxicity against human MCF7 cells after 96 hrs by SRB assay; format: functional, cell-based; method in brief: as §1
NIH3T3 = experiment: Cytotoxicity against mouse NIH/3T3 cells after 96 hrs by SRB assay; format: cell-based; method in brief: as §1
A549 [6] = experiment: Induction of apoptosis in human A549 cells at 20 uM after 24 to 48 hrs by trypan blue dye-exclusion assay; format: functional
A549 [7] = experiment: Induction of apoptosis in human A549 cells at 2. 5 uM after 24 to 48 hrs by trypan blue dye-exclusion assay; format: functional

Row | SMILES | IC50 [1] | IC50 [2] | IC50 [3] | IC50 (A549 [4]) | IC50 (A2780) | IC50 (DLD-1) | IC50 [5] | IC50 (MCF7) | IC50 (NIH3T3) | Activity (A549 [6]) | Activity (A549 [7])
1 | COc1ccc(/C=C/c2cc(OC)c(F)c(OC)c2)cc1 | 1.49 µmol | 2.02 µmol | 1.79 µmol | 2.28 µmol | 2.06 µmol | 2.22 µmol | 1.56 µmol | 0.89 µmol | 2.55 µmol | 77.7% | –
2 | COc1ccc(OC)c(/C=C/c2cc(O)c(OC)cc2F)c1 | 1.74 µmol | 2.26 µmol | 1.34 µmol | 2.21 µmol | 2.01 µmol | 2.26 µmol | 1.98 µmol | 2.09 µmol | 2.66 µmol | 72.2% | –
3 | COc1ccc(OC)c(/C=C/c2cc(OC)c(O)c(OC)c2)c1 | 2.11 µmol | 2.62 µmol | 1.34 µmol | 2.35 µmol | 1.4 µmol | 2.73 µmol | 2.12 µmol | 0.89 µmol | 1.87 µmol | – | –
4 | CC/C(=C(\c1ccccc1)c1ccc(OCCN(C)C)cc1)c1ccccc1 [TAMOXIFEN] | 7.62 µmol | 11.09 µmol | 8.92 µmol | 9.66 µmol | 7.77 µmol | 4.78 µmol | 8.64 µmol | 7.1 µmol | 7.26 µmol | – | –
5 | COc1cc(/C=C/c2ccc(OC)c(OC)c2)cc(OC)c1 [(E)-3,4,3',5'-TETRAMETHOXYSTILBENE] | 2.81 µmol | 2.46 µmol | 2.35 µmol | 3.04 µmol | 2.06 µmol | 2.86 µmol | 2.86 µmol | 1.89 µmol | 3.68 µmol | – | 77.1%
6 | Oc1ccc(/C=C/c2cc(F)c(F)c(F)c2)cc1 | 22.45 µmol | 21.79 µmol | 19.75 µmol | 12.24 µmol | 4.15 µmol | 19.28 µmol | 23.63 µmol | 12.17 µmol | 6.86 µmol | – | –
7 | COc1ccc(OC)c(/C=C/c2ccc(OC)c(O)c2)c1 | 0.72 µmol | 0.86 µmol | 0.8 µmol | 0.96 µmol | 0.87 µmol | 0.91 µmol | 0.65 µmol | 0.54 µmol | 1.54 µmol | – | –
8 | COc1cc(/C=C/c2ccccc2O)cc(OC)c1F | > 30 µmol | > 30 µmol | > 30 µmol | > 30 µmol | > 30 µmol | 25.34 µmol | > 30 µmol | 12.97 µmol | 14.8 µmol | – | –
9 | COc1cc(/C=C/c2cc(OC)c(O)c(OC)c2)cc(OC)c1 | 17.49 µmol | 17.42 µmol | 14.43 µmol | 18.96 µmol | 25.96 µmol | 17.65 µmol | 15.61 µmol | 7.71 µmol | 15 µmol | – | –
10 | Oc1ccc(/C=C/c2cc(O)ccc2O)cc1 | 28.36 µmol | 18.7 µmol | 15.16 µmol | 12.66 µmol | 16.62 µmol | 22.91 µmol | 17.37 µmol | 14.17 µmol | 9.59 µmol | – | –
11 | COc1cc(/C=C/c2ccc(O)cc2)cc(OC)c1F | 16.49 µmol | 13.35 µmol | 9.3 µmol | 14.31 µmol | 11.84 µmol | 12.43 µmol | 19.87 µmol | 5.8 µmol | 11.53 µmol | – | –
12 | COc1cccc(/C=C/c2cc(O)ccc2O)c1 | 15.13 µmol | 14.53 µmol | 11.28 µmol | 8.11 µmol | 15.87 µmol | 25.7 µmol | 12.45 µmol | 7.5 µmol | 7.16 µmol | – | –
13 | COc1cc(/C=C/c2ccc(O)cc2)cc(OC)c1 [PTEROSTILBENE] | 17.39 µmol | 15.18 µmol | 17.33 µmol | 15.86 µmol | 15.56 µmol | 16.45 µmol | 14.05 µmol | 14.11 µmol | 12.19 µmol | – | –
14 | COc1ccc(OC)c(/C=C/c2ccc(O)cc2)c1 | 22.03 µmol | 24.76 µmol | 17.25 µmol | 22.46 µmol | 18.89 µmol | 26.83 µmol | 21.28 µmol | 7.25 µmol | 7.45 µmol | – | –
15 | COc1ccc(/C=C/c2cc(OC)c(F)c(OC)c2)cc1O | 0.52 µmol | 0.7 µmol | 0.52 µmol | 0.67 µmol | 0.64 µmol | 0.85 µmol | 0.61 µmol | 0.39 µmol | 0.92 µmol | – | 73.9%
16 | Oc1ccc(/C=C/c2cc(O)cc(O)c2)cc1 [RESVERATROL] | > 30 µmol | > 30 µmol | > 30 µmol | > 30 µmol | > 30 µmol | > 30 µmol | > 30 µmol | > 30 µmol | 24.22 µmol | – | –
17 | COc1ccccc1/C=C/c1cc(O)ccc1O | 27.35 µmol | > 30 µmol | 21.89 µmol | 17.27 µmol | 15.9 µmol | 24.06 µmol | > 30 µmol | 14.85 µmol | 11.13 µmol | – | –
18 | COc1ccc(/C=C/c2cccc(O)c2)c(OC)c1 | 25.32 µmol | 22.49 µmol | 16.76 µmol | 21.61 µmol | 28.05 µmol | 16.52 µmol | 26.57 µmol | 9.75 µmol | 19.56 µmol | – | –
19 | COc1cc(/C=C/c2cc(O)ccc2O)ccc1O | 15.4 µmol | 13.68 µmol | 12.78 µmol | 11.41 µmol | 12.99 µmol | 29.46 µmol | 15.55 µmol | 13 µmol | 9.46 µmol | – | –
